According to ChEMBL document CHEMBL1250499, “Chiral 6-hydroxymethyl-1H,3H-pyrrolo[1,2-c]thiazoles: novel antitumor DNA monoalkylating agents” (Eur J Med Chem, 2010):
pIC50: −log10 of the molar value.

How the values were obtained:
Type in all cases: functional, cell-based
[1] = test system: WiDr; test: Cytotoxicity against human WiDr cells after 72 hrs by MTT assay
Method in brief: (§1)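 Cells grown in DMEM with 10% heat-inactivated FBS, 1% penicillin–streptomycin and 100 μM sodium pyruvate at 37 °C, 5% CO2. Seeded at 50 000 cells/mL, attached overnight, then exposed to successive DMSO dilutions of compound. Proliferation read by MTT colorimetric assay as % inhibition versus DMSO-only controls. IC50 from dose-response curves by exponential decay fit (r2 > 0.9). Duplicates, three independent sets.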

[2] = test system: MCF7; test: Cytotoxicity against human MCF7 cells after 72 hrs by MTT assay; details: MCF7, 72 h; method in brief: as §1
[3] = test system: WiDr; test: Cytotoxicity against human WiDr cells after 96 hrs by MTT assay; method in brief: as §1
[4] = test system: WiDr; test: Cytotoxicity against human WiDr cells after 24 hrs by MTT assay; method in brief: as §1
[5] = test system: MCF7; test: Cytotoxicity against human MCF7 cells after 24 hrs by MTT assay; details: MCF7, 24 h; method in brief: as §1
[6] = test system: WiDr; test: Cytotoxicity against human WiDr cells after 48 hrs by MTT assay; method in brief: as §1
[7] = test system: A-375; test: Cytotoxicity against human A375 cells after 48 hrs by MTT assay; details: A-375, 48 h; method in brief: as §1
[8] = test system: MCF7; test: Cytotoxicity against human MCF7 cells after 48 hrs by MTT assay; details: MCF7, 48 h; method in brief: as §1
[9] = test system: A-375; test: Cytotoxicity against human A375 cells after 24 hrs by MTT assay; details: A-375, 24 h; method in brief: as §1
[10] = test system: A-375; test: Cytotoxicity against human A375 cells after 72 hrs by MTT assay; details: A-375, 72 h; method in brief: as §1
[11] = test system: A-375; test: Cytotoxicity against human A375 cells after 96 hrs by MTT assay; details: A-375, 96 h; method in brief: as §1
[12] = test system: MCF7; test: Cytotoxicity against human MCF7 cells after 96 hrs by MTT assay; details: MCF7, 96 h; method in brief: as §1

SMILES: Cc1c(COC(=O)NCc2ccccc2)cc2n1[C@@H](c1ccccc1)SC2
- pIC50 [1]: 5.06
- pIC50 [2]: 5.66
- pIC50 [3]: 4.83
- pIC50 [4]: 4.51
- pIC50 [5]: 5.06
- pIC50 [6]: 5.06
- pIC50 [7]: 4.49
- pIC50 [8]: 5.36
- pIC50 [9]: 4.43
- pIC50 [10]: 4.38
- pIC50 [11]: 4.56
- pIC50 [12]: 5.72

SMILES: Cc1cc(CO)c2n1[C@@H](c1ccccc1)SC2
- pIC50 [1]: 4.20
- pIC50 [2]: 4.52
- pIC50 [3]: 4.19
- pIC50 [4]: 3.84
- pIC50 [5]: 3.96
- pIC50 [6]: 4.02
- pIC50 [7]: 3.97
- pIC50 [8]: 4.19
- pIC50 [9]: 3.89
- pIC50 [10]: 4.21
- pIC50 [11]: 4.34
- pIC50 [12]: 4.70

SMILES: COC(=O)c1cc2n(c1C)[C@@H](c1ccccc1)SC2
- pIC50 [1]: 4.35
- pIC50 [2]: 4.31
- pIC50 [3]: 4.39
- pIC50 [4]: 4.27
- pIC50 [5]: 3.89
- pIC50 [6]: 4.24
- pIC50 [7]: 4.19
- pIC50 [8]: 4.26
- pIC50 [9]: 4.13
- pIC50 [10]: 4.25
- pIC50 [11]: 4.40
- pIC50 [12]: 4.51

SMILES: Cc1c(CO)cc2n1[C@@H](c1ccccc1)SC2
- pIC50 [1]: 4.81
- pIC50 [2]: 5.62
- pIC50 [3]: 4.96
- pIC50 [4]: 4.26
- pIC50 [5]: 4.58
- pIC50 [6]: 4.77
- pIC50 [7]: 4.16
- pIC50 [8]: 5.37
- pIC50 [9]: 3.99
- pIC50 [10]: 4.20
- pIC50 [11]: 4.43
- pIC50 [12]: 5.72

SMILES: Cc1c(CO)c(CO)c2n1[C@@H](c1ccccc1)SC2
- pIC50 [1]: 5.15
- pIC50 [2]: 6.00
- pIC50 [3]: 5.49
- pIC50 [4]: 4.22
- pIC50 [5]: 4.91
- pIC50 [6]: 5.04
- pIC50 [7]: 4.44
- pIC50 [8]: 5.72
- pIC50 [9]: 4.01
- pIC50 [10]: 4.57
- pIC50 [11]: 4.77
- pIC50 [12]: 6.22
